In ChEMBL document CHEMBL1156750 (Bioorg Med Chem Lett, 2009):

Key:
[1] = system: Plasma; assay: Anticoagulant activity in human plasma assessed as concentration required to double the prothrombin based clotting time after 30 seconds; assay type: functional
In short: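 Human plasma prothrombin-based clotting time; value is the inhibitor concentration that doubles the clotting time, averaged from two independent determinations.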

[2] = target: Cytochrome P450 2C9 (Homo sapiens, UniProt P11712); assay: Inhibition of CYP2C9; assay type: ADME
Cytochrome P450 2C9, sequence (P11712 whole entry): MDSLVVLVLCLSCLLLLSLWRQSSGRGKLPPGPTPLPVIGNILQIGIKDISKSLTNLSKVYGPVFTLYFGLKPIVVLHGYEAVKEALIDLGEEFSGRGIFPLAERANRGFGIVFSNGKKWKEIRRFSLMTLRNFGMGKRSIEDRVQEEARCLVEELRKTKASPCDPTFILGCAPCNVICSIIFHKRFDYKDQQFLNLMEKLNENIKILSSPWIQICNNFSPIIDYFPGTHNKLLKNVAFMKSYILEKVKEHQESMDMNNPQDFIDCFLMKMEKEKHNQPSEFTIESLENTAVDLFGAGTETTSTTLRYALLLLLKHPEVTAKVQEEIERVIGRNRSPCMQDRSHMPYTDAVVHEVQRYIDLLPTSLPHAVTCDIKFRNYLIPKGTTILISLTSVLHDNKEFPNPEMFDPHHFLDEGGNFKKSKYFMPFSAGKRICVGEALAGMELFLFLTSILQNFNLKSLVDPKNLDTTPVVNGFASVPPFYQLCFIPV

[3] = target: Cytochrome P450 3A4 (Homo sapiens, UniProt P08684); assay: Inhibition of CYP3A4 using BFC as a substrate; assay type: ADME
Cytochrome P450 3A4, sequence (P08684 whole entry): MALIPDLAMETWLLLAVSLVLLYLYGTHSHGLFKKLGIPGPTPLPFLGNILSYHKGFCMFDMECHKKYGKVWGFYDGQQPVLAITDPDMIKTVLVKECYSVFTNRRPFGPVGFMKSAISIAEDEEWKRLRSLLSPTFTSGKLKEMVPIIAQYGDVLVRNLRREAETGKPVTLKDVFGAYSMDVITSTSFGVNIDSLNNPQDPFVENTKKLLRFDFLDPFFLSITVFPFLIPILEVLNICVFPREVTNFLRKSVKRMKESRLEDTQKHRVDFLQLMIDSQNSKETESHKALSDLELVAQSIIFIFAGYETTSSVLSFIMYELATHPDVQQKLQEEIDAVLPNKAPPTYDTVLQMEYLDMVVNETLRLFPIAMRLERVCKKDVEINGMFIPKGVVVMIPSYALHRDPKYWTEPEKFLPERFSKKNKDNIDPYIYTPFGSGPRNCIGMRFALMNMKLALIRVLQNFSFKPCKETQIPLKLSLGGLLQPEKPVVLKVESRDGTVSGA

[4] = target: Cytochrome P450 2C19 (Homo sapiens, UniProt P33261); assay: Inhibition of CYP2C19; assay type: ADME
Cytochrome P450 2C19, sequence (P33261 whole entry): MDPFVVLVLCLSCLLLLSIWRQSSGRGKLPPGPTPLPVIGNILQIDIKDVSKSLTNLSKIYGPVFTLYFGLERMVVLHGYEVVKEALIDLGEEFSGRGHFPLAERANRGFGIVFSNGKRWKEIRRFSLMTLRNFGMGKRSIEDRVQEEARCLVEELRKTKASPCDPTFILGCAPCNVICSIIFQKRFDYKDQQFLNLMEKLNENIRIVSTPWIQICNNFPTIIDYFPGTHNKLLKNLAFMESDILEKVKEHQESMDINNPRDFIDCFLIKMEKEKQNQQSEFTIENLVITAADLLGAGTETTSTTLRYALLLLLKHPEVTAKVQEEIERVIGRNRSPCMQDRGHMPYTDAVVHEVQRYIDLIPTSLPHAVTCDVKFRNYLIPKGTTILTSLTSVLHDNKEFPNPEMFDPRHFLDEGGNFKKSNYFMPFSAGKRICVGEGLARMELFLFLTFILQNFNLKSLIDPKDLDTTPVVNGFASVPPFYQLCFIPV

[5] = target: Coagulation factor X (Homo sapiens, UniProt P00742)
Coagulation factor X, sequence (P00742 41-179 limits assumed): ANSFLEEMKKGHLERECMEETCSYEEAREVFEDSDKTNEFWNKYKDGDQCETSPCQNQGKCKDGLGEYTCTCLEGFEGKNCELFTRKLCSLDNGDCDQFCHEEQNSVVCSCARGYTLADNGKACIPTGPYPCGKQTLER
Coagulation factor X, sequence (P00742 235-488 limits assumed): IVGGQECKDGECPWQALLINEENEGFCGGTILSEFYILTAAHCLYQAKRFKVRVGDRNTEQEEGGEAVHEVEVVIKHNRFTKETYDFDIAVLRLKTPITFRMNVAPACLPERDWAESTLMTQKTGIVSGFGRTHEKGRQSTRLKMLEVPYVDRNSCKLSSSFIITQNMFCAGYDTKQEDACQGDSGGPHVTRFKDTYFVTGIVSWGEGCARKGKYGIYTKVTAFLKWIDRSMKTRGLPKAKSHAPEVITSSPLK

[6] = system: Rattus norvegicus; assay: Ex vivo anticoagulant activity in Sprague-Dawley rat assessed as prolongation of prothrombin time at 30mg/kg, id after 120 mins; assay type: functional
In short: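 Anesthetized rats dosed intraduodenally at 30 mg/kg in 10% ethanol/90% PEG300, then a saline flush. Arterial blood drawn into 3.8% Na-citrate (1/10, v/v) before dosing and at 30, 60, 90 and 120 min. Ex vivo prothrombin time measured on a micro coagulation analyzer using Thromboplastin-C reagent.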

[7] = system: Rattus norvegicus; assay: Anticoagulant activity against Sprague-Dawley rat arterial thrombosis model induced by topical application of Fecl2; assay type: functional
In short: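 Rat carotid artery thrombosis: vehicle (PEG-400) or compound given by 1 mL/kg gavage at 0 min (5, 10, 15, 30 mg/kg; n = 5, 6, 6, 4; vehicle n = 8), with aspirin 10 mg/kg iv 15 min before FeCl2. Rats anesthetized at 30 min. 50% FeCl2 applied topically at 60 min for 10 min. Thrombus weight taken 1 h later. ANOVA with Dunnett's test.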

Row | SMILES | Activity [1] | IC50 [5] | other results
1 | COC(=O)c1ccc(C(=O)/N=C(\Nc2ccc3oc(C)cc3c2)N[C@H]2CCCCN(CC(=O)N3CCCC3)C2=O)nc1 | 16 µM | – | –
2 | CCOC(=O)/N=C(\Nc1ccc2oc(C)cc2c1)N[C@H]1CCCCN(CC(=O)N2CCCC2)C1=O | 34 µM | – | –
3 | Cc1cc2cc(N/C(=N\C(=O)c3ccoc3)N[C@H]3CCCCN(CC(=O)N4CCCC4)C3=O)ccc2o1 | 33 µM | – | –
4 | Cc1cc2cc(N/C(=N\C(=O)c3nnn(C)n3)N[C@H]3CCCCN(CC(=O)N4CCCC4)C3=O)ccc2o1 | 28 µM | – | –
5 | Cc1cc2cc(N/C(=N\C(=O)c3ccc(C(=O)O)nc3)N[C@H]3CCCCN(CC(=O)N4CCCC4)C3=O)ccc2o1 | 6.8 µM | – | IC50 [2]: 122 µM; IC50 [3]: 87 µM; IC50 [4]: 47 µM
6 | Cc1cc2cc(N/C(=N\S(C)(=O)=O)N[C@H]3CCCCN(CC(=O)N4CCCC4)C3=O)ccc2o1 | 60 µM | 0.01 µM | –
7 | Cc1cc2cc(N/C(=N\C(=O)c3ccc(C(N)=O)nc3)N[C@H]3CCCCN(CC(=O)N4CCCC4)C3=O)ccc2o1 | 5.7 µM | – | IC50 [2]: 22 µM; IC50 [3]: 18 µM; IC50 [4]: 13 µM
8 | CNC(=O)c1ccc(C(=O)/N=C(\Nc2ccc3oc(C)cc3c2)N[C@H]2CCCCN(CC(=O)N3CCCC3)C2=O)cn1 | 3 µM | – | IC50 [2]: 24 µM; IC50 [3]: 18 µM; IC50 [4]: 12 µM
9 | Cc1cc2cc(N/C(=N\C(=O)c3ccc(Cl)nc3)N[C@H]3CCCCN(CC(=O)N4CCCC4)C3=O)ccc2o1 | 14 µM | – | IC50 [2]: 12 µM; IC50 [3]: 8 µM; IC50 [4]: 22 µM
10 | Cc1cc2cc(N/C(=N/[N+](=O)[O-])N[C@H]3CCCCN(CC(=O)N4CCCC4)C3=O)ccc2o1 | >50 µM | 0.025 µM | –
11 | Cc1cc2cc(/N=C(/NC#N)N[C@H]3CCCCN(CC(=O)N4CCCC4)C3=O)ccc2o1 | 32 µM | – | fold change (FC) [6]: >=1.8; fold change (FC) [7]: ≥ 1.8
12 | Cc1cc2cc(N/C(=N\C(=O)c3cnn(C)c3)N[C@H]3CCCCN(CC(=O)N4CCCC4)C3=O)ccc2o1 | 11 µM | – | –
13 | Cc1cc2cc(N/C(=N\S(N)(=O)=O)N[C@H]3CCCCN(CC(=O)N4CCCC4)C3=O)ccc2o1 | >50 µM | 0.012 µM | –
14 | Cc1cc2cc(N/C(=N\C(=O)c3cncc(C(N)=O)c3)N[C@H]3CCCCN(CC(=O)N4CCCC4)C3=O)ccc2o1 | 7 µM | – | IC50 [2]: 10 µM; IC50 [3]: 0.4 µM; IC50 [4]: 37 µM
15 | Cc1cc2cc(N/C(=N\C(N)=O)N[C@H]3CCCCN(CC(=O)N4CCCC4)C3=O)ccc2o1 | 60 µM | – | –
16 | Cc1cc2cc(N/C(=N\C(=O)c3ccc(C(=O)N(C)C)cc3)N[C@H]3CCCCN(CC(=O)N4CCCC4)C3=O)ccc2o1 | 4 µM | 0.003 µM | fold change (FC) [7]: >=3.6
17 | Cc1cc2cc(N/C(=N\C(=O)c3cccc(C(=O)N(C)C)c3)N[C@H]3CCCCN(CC(=O)N4CCCC4)C3=O)ccc2o1 | 8 µM | 0.01 µM | –

Row | SMILES | Activity [1] | IC50 [5] | other results
18 | COC(=O)c1cccc(C(=O)/N=C(\Nc2ccc3oc(C)cc3c2)N[C@H]2CCCCN(CC(=O)N3CCCC3)C2=O)c1 | 41 µM | 0.005 µM | –
19 | Cc1cc2cc(N/C(=N\C(=O)N(C)C)N[C@H]3CCCCN(CC(=O)N4CCCC4)C3=O)ccc2o1 | 55 µM | – | –
20 | COC(=O)c1ccc(C(=O)/N=C(\Nc2ccc3oc(C)cc3c2)N[C@H]2CCCCN(CC(=O)N3CCCC3)C2=O)cc1 | 18 µM | – | –
21 | Cc1cc2cc(N/C(=N\C(=O)c3cnccn3)N[C@H]3CCCCN(CC(=O)N4CCCC4)C3=O)ccc2o1 | 18 µM | – | –
22 | Cc1cc2cc(N/C(=N\C(=O)c3ccc[n+]([O-])c3)N[C@H]3CCCCN(CC(=O)N4CCCC4)C3=O)ccc2o1 | 3 µM | 0.01 µM | IC50 [2]: 122 µM; IC50 [3]: 0.9 µM; IC50 [4]: 128 µM
23 | Cc1cc2cc(N/C(=N\C(=O)c3ccncc3)N[C@H]3CCCCN(CC(=O)N4CCCC4)C3=O)ccc2o1 | 16 µM | – | –
24 | Cc1cc2cc(N/C(=N\S(=O)(=O)c3ccccc3)N[C@H]3CCCCN(CC(=O)N4CCCC4)C3=O)ccc2o1 | >50 µM | 0.024 µM | –
25 | Cc1cc2cc(/N=C(/NC(=O)c3cccnc3)N[C@H]3CCCCN(CC(=O)N4CCCC4)C3=O)ccc2o1 | 7 µM | – | IC50 [2]: 10 µM; IC50 [3]: 0.3 µM; IC50 [4]: 8 µM; fold change (FC) [6]: >=3.2
26 | Cc1cc2cc(N/C(=N\C(=O)c3ccc(C(=O)O)cc3)N[C@H]3CCCCN(CC(=O)N4CCCC4)C3=O)ccc2o1 | 5 µM | – | –
27 | Cc1cc2cc(N/C(=N\C(=O)c3ccccc3)N[C@H]3CCCCN(CC(=O)N4CCCC4)C3=O)ccc2o1 | 48 µM | – | –
28 | Cc1cc2cc(N/C(=N\C(=O)c3ccc(C(N)=O)cc3)N[C@H]3CCCCN(CC(=O)N4CCCC4)C3=O)ccc2o1 | 5 µM | 0.003 µM | fold change (FC) [7]: >=3.6
29 | Cc1cc2cc(N/C(=N\C(=O)c3cccc(Cl)c3)N[C@H]3CCCCN(CC(=O)N4CCCC4)C3=O)ccc2o1 | >50 µM | – | –
30 | Cc1ccc(C(=O)/N=C(\Nc2ccc3oc(C)cc3c2)N[C@H]2CCCCN(CC(=O)N3CCCC3)C2=O)cn1 | 12 µM | – | IC50 [2]: 9 µM; IC50 [3]: 7 µM; IC50 [4]: 27 µM
31 | CC(=O)/N=C(\Nc1ccc2oc(C)cc2c1)N[C@H]1CCCCN(CC(=O)N2CCCC2)C1=O | 70 µM | – | –
32 | Cc1cc2cc(N/C(=N\C(=O)c3ccsc3)N[C@H]3CCCCN(CC(=O)N4CCCC4)C3=O)ccc2o1 | 19 µM | – | –
33 | Cc1cc2cc(N/C(=N\C(=O)c3cccc(C(N)=O)c3)N[C@H]3CCCCN(CC(=O)N4CCCC4)C3=O)ccc2o1 | 7 µM | 0.018 µM | –
